Test results published in ChEMBL document CHEMBL1145787, “Synthesis and structure-activity relationship of N-substituted 4-arylsulfonylpiperidine-4-hydroxamic acids as novel, orally active matrix metalloproteinase inhibitors for the treatment of osteoarthritis” (J Med Chem, 2003).
Each block holds one molecule with its values, some of them ahead of it.

Columns and labels:
[1] = molecular target: T1, Interstitial collagenase (Homo sapiens) (UniProt P03956); test: Inhibition of Matrix metalloprotease-1 at 10 uM
T1 sequence (whole entry): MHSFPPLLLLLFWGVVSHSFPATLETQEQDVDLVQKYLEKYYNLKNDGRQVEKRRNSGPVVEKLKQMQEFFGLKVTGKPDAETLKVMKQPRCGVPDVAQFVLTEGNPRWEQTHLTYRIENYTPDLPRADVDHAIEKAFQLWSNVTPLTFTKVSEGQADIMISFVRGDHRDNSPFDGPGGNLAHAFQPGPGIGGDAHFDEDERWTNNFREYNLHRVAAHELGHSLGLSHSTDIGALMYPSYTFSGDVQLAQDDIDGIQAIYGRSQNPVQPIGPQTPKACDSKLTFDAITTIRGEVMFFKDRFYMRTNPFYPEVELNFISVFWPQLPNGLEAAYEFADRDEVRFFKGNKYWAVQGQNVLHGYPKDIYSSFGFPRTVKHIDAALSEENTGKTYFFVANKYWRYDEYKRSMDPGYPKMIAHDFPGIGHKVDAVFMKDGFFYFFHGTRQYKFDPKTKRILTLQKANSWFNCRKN
In short: (§1)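 Dose–response curves were not generated when inhibition was below 60% at 10 μM.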

Collagenase 3 = Collagenase 3 (Homo sapiens, UniProt P45452)
[2] = In vivo inhibitory activity against Matrix metalloprotease enzyme by dialysis implant assay, value is relative to activity of CGS-27023 (74+/-2) at 25 mg/kg. po; type: functional
[3] = In vivo inhibition of Matrix metalloprotease enzyme by Sponge-wrapped cartilage assay, value is relative to activity of RS-130830 (43+/-3) at 25 mg/kg. po. bid; type: functional
[4] = molecular target: Matrix metalloproteinase-9 (Homo sapiens, UniProt P14780); test: In vitro inhibitory activity against matrix metalloprotease-9.
[5] = In vivo inhibitory activity against Matrix metalloprotease enzyme by dialysis implant assay, value is relative to activity of CGS-27023 (51+/-2) at 25 mg/kg. po; type: functional
[6] = In vivo inhibition of Matrix metalloprotease enzyme by Sponge-wrapped cartilage assay, value is relative to activity of CGS-27023 (39+/-3) at 25 mg/kg. po. bid; type: functional
Interstitial collagenase = molecular target: T2, Interstitial collagenase (Homo sapiens, UniProt P03956); test: In vitro inhibitory activity against matrix metalloprotease-1
T2 sequence (P03956 whole entry): T1 sequence (whole entry)

[7] = In vivo inhibition of Matrix metalloprotease enzyme by Sponge-wrapped cartilage assay, value is relative to activity of RS-130830 (39+/-2) at 10 mg/kg. po. bid; type: functional
[8] = molecular target: T3, Disintegrin and metalloproteinase domain-containing protein 17 (Homo sapiens, UniProt P78536); test: In vitro inhibitory activity against tumor necrosis factor alpha converting enzyme (TACE).
[9] = In vivo inhibitory activity against Matrix metalloprotease enzyme by dialysis implant assay, value is relative to activity of CGS-27023 (73+/-3) at 25 mg/kg. po; type: functional
[10] = In vivo inhibition of Matrix metalloprotease enzyme by Sponge-wrapped cartilage assay, value is relative to activity of CGS-27023 (27+/-2) at 25 mg/kg. po. bid; type: functional
[11] = In vivo inhibitory activity against Matrix metalloprotease enzyme by dialysis implant assay, value is relative to activity of CGS-27023 (69+/-2) at 25 mg/kg. po; type: functional
[12] = In vivo inhibitory activity against Matrix metalloprotease enzyme by dialysis implant assay, value is relative to activity of CGS-27023 (35+/-4) at 25 mg/kg. po; type: functional
[13] = molecular target: T3, Disintegrin and metalloproteinase domain-containing protein 17; test: Inhibition of Tumor necrosis factor alpha converting enzyme (TACE) at 10 uM; in short: as §1
[14] = In vivo inhibitory activity against Matrix metalloprotease enzyme by dialysis implant assay, value is relative to activity of CGS-27023 (38+/-3) at 25 mg/kg. po; type: functional
[15] = In vivo inhibitory activity against Matrix metalloprotease enzyme by dialysis implant assay, value is relative to activity of CGS-27023 (68+/-5) at 25 mg/kg. po; type: functional
[16] = In vivo inhibitory activity against Matrix metalloprotease enzyme by dialysis implant assay, value is relative to activity of CGS-27023 (76+/-2) at 25 mg/kg. po; type: functional
[17] = In vivo inhibitory activity against Matrix metalloprotease enzyme by dialysis implant assay, value is relative to activity of CGS-27023 (65+/-4) at 25 mg/kg. po; type: functional
[18] = In vivo inhibitory activity against Matrix metalloprotease enzyme by dialysis implant assay, value is relative to activity of CGS-27023 (58+/-2) at 25 mg/kg. po; type: functional
[19] = In vivo inhibitory activity against Matrix metalloprotease enzyme by dialysis implant assay, value is relative to activity of CGS-27023 (54+/-2) at 25 mg/kg. po; type: functional
[20] = In vivo inhibition of Matrix metalloprotease enzyme by Sponge-wrapped cartilage assay, value is relative to activity of CGS-27023 (25+/-4) at 25 mg/kg. po. bid; type: functional
[21] = In vivo inhibition of Matrix metalloprotease enzyme by Sponge-wrapped cartilage assay, value is relative to activity of CGS-27023 (37+/-5) at 25 mg/kg. po. bid; type: functional

Sequence of Matrix metalloproteinase-9 (P14780 whole entry): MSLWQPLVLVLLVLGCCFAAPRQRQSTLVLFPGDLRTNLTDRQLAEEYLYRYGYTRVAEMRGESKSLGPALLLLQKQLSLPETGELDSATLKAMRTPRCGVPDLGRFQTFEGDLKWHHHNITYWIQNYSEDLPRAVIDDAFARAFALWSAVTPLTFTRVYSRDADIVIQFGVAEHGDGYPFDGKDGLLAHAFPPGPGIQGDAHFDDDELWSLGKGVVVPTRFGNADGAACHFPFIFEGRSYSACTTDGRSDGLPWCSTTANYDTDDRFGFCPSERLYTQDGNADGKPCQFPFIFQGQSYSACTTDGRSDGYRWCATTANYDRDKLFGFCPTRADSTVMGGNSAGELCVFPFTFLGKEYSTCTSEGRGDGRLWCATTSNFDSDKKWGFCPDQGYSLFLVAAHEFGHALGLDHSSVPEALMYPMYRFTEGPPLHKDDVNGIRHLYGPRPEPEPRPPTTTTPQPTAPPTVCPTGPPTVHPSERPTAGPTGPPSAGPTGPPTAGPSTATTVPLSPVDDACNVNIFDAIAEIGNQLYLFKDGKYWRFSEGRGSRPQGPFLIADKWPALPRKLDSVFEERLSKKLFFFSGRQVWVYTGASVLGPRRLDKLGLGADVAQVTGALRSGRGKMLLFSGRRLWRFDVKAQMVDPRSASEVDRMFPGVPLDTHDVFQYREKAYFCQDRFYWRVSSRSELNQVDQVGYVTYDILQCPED
T3 sequence (P78536 whole entry, the tested form may be a part): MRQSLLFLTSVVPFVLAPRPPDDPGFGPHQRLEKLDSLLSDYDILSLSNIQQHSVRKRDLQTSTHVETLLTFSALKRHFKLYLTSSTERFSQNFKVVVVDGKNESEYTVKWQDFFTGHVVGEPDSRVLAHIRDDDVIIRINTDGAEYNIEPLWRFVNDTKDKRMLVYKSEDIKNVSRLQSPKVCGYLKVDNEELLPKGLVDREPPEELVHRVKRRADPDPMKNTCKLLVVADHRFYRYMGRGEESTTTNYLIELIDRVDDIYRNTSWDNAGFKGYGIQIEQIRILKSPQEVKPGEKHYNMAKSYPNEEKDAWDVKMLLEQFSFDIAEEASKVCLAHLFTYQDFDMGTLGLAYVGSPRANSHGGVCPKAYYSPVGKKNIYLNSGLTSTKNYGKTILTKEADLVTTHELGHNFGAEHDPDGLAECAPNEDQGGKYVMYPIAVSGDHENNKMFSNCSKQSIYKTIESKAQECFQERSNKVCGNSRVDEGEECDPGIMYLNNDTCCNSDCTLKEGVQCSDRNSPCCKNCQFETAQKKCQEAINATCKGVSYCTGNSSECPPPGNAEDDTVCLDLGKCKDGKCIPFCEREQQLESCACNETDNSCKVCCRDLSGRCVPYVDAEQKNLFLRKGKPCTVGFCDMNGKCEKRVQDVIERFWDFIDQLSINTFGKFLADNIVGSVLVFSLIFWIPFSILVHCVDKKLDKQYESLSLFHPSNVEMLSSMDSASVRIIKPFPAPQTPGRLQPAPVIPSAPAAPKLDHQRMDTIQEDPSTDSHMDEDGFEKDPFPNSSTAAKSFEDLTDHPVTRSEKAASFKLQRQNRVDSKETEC

inhibition [1]: 50% | IC50 (Collagenase 3): 2 nM
SMILES: CCCCOc1ccc(S(=O)(=O)C2(C(=O)NO)CCN(CCCC)CC2)cc1
inhibition in vivo at 25 mg/kg [2]: 86% | inhibition in vivo at 25 mg/kg [3]: 46%

IC50 [4]: 4 nM | IC50 (Collagenase 3): 1 nM
SMILES: CCCCOc1ccc(S(=O)(=O)C2(C(=O)NO)CCN(Cc3ccccc3)CC2)cc1
inhibition in vivo at 25 mg/kg [5]: 80% | inhibition in vivo at 25 mg/kg [6]: 53%

IC50 [4]: 1 nM | IC50 (Interstitial collagenase): 1070 nM | IC50 (Collagenase 3): 1 nM
SMILES: CCCCN1CCC(C(=O)NO)(S(=O)(=O)c2ccc(Oc3ccc(Cl)cc3)cc2)CC1
inhibition in vivo at 10 mg/kg [7]: 69% | IC50 [8]: 301 nM | inhibition in vivo at 25 mg/kg [9]: 93%

IC50 [4]: 5 nM
SMILES: CCCCOc1ccc(S(=O)(=O)C2(C(=O)NO)CCN(CCCOc3ccccc3)CC2)cc1
inhibition in vivo at 25 mg/kg [10]: 17% | inhibition in vivo at 25 mg/kg [11]: 67%

IC50 [4]: 3 nM | IC50 (Interstitial collagenase): 40 nM | inhibition [1]: 48%
SMILES: O=C(NO)C1(S(=O)(=O)c2ccc(OCc3ccccc3)cc2)CCN(Cc2ccccc2)CC1
IC50 [8]: 416 nM | inhibition in vivo at 25 mg/kg [12]: 17%

SMILES: CCN1CCC(C(=O)NO)(S(=O)(=O)c2ccc(OC)cc2)CC1
inhibition [13]: 25% | inhibition in vivo at 25 mg/kg [14]: 17%

SMILES: COc1ccc(S(=O)(=O)C2(C(=O)NO)CCN(C(C)C)CC2)cc1
inhibition [13]: 18% | inhibition in vivo at 25 mg/kg [15]: 49%

IC50 [4]: 17 nM | IC50 (Collagenase 3): 2 nM
SMILES: COc1ccc(S(=O)(=O)C2(C(=O)NO)CCN(Cc3ccc(C)cc3)CC2)cc1
inhibition in vivo at 25 mg/kg [16]: 89%

SMILES: CCCCOc1ccc(S(=O)(=O)C2(C(=O)NO)CCN(Cc3cccc(OCCN4CCOCC4)c3)CC2)cc1
inhibition in vivo at 25 mg/kg [17]: 27%

SMILES: COc1ccc(S(=O)(=O)C2(C(=O)NO)CCN(C)CC2)cc1
inhibition [13]: 20% | inhibition in vivo at 25 mg/kg [18]: 36%

IC50 [4]: 3 nM | IC50 (Collagenase 3): 1 nM
SMILES: CCCCOc1ccc(S(=O)(=O)C2(C(=O)NO)CCN(Cc3ccc(OC)cc3)CC2)cc1
inhibition in vivo at 25 mg/kg [19]: 69% | inhibition in vivo at 25 mg/kg [20]: 17%

IC50 (Collagenase 3): 2 nM
SMILES: COc1ccc(CN2CCC(C(=O)NO)(S(=O)(=O)c3ccc(OC)cc3)CC2)cc1
inhibition in vivo at 25 mg/kg [21]: 45% | inhibition in vivo at 25 mg/kg [11]: 75%
